The test system of one test is HT-29. The test is described as follows: Antiproliferative activity against human HT-29 cells after 72 hrs by MTT assay. Format: functional, cell-based. The settings on record: HT-29, 72 h.
The test system of the next test is Jurkat. The test can be described thus: Antiproliferative activity against human Jurkat cells after 72 hrs by MTT assay. Format: functional, cell-based. The essentials: (§1)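 Cells seeded at 8 × 10³ per well and incubated 18 h at 37 °C, 5% CO₂, then exposed to a range of compound concentrations for 72 h at 37 °C. Jurkat and HL-60 were grown in RPMI-1640, the others in DMEM, with penicillin, streptomycin and 10% FBS. DMSO stocks (10 mM); DMSO ≤0.25% final. Viability by MTT. […] Mean ± SE of ≥3 independent experiments.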

For the next test, the system named is MCF7. The test can be described thus: Antiproliferative activity against human MCF7 cells after 72 hrs by MTT assay. The settings on record: MCF7, 72 h. Format: functional, cell-based. On the technique in general: Formazan colour is commonly taken as a measure of viable cells.
Test [1] concerns A549. The test can be described thus: Antiproliferative activity against human A549 cells after 72 hrs by MTT assay. Format: functional, cell-based. Particulars: A549, 72 h.
The subject of the next test is HeLa. The test can be described thus: Antiproliferative activity against human HeLa cells after 72 hrs by MTT assay. Format: functional, cell-based.
A further test has as its system HL-60. The test is described as follows: Antiproliferative activity against human HL60 cells after 72 hrs by MTT assay. Format: functional, cell-based. The settings on record: HL-60, 72 h.
The nature of test [2]: Inhibition of bovine brain tubulin polymerization preincubated for 15 mins by turbidimetric analysis. More on the design: species or system Bos taurus. A digest of the protocol: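 Bovine brain tubulin (10 μM) in glutamate buffer preincubated with varying compound concentrations for 15 min at 30 °C, then chilled to 0 °C. GTP 0.4 mM added and mixtures warmed to 30 °C in a spectrophotometer; assembly followed by turbidity at 350 nm.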

The next test is filed under the species Bos taurus. The test can be described thus: Displacement of [3H]colchicine from tubulin in bovine brain at 5 uM DEAE-cellulose filter method. A general note: Displacement assays read how much labelled ligand stays bound in the presence of the test substance.
Test [3] in a line: Antiproliferative activity against human doxorubicin-resistant LoVo/DX cells overexpressing P-glycoprotein after 72 hrs by MTT assay. Format: functional, cell-based. A digest of the protocol: (§2)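 Resistant sublines cultured under selection: LoVo^Doxo (doxorubicin-resistant LoVo subclone) in complete Ham's F12 with doxorubicin 0.1 μg/mL; A549-T12 in complete DMEM with taxol 12 nM. Seeded at 8 × 10³ per well, 18 h preincubation, then 72 h compound exposure at 37 °C. MTT read-out.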

Test [4] has as its system CCRF-CEM. The test can be described thus: Resistance ratio of IC50 for human vinblastine-resistant CEM/VBL100 cells overexpressing P-glycoprotein to IC50 for human CEM cells. Format: functional.
Test [5] deals with A549. The test can be described thus: Resistance ratio of IC50 for human taxol-resistant A549-T12 cells expressing tubulin mutant gene to IC50 for human A549 cells. Format: functional.
Test [6] can be described thus: Antiproliferative activity against human taxol-resistant A549-T12 cells expressing tubulin mutant gene after 72 hrs by MTT assay. Format: functional, cell-based. Particulars: A549, 72 h. The essentials:
as §2

Test [7] has as its system LoVo. The test can be described thus: Resistance ratio of IC50 for human doxorubicin-resistant LoVo/DX cells overexpressing P-glycoprotein to IC50 for human LoVo cells. Format: functional.
Test [8] in a line: Antiproliferative activity against human vinblastine-resistant CEM/VBL100 cells overexpressing P-glycoprotein after 72 hrs by MTT assay. Format: functional, cell-based. Particulars: CEM/VBL100, 72 h.
The subject of test [9] is CCRF-CEM. The test can be described thus: Antiproliferative activity against human CEM cells after 72 hrs by MTT assay. Format: functional, cell-based.
Test [10] deals with LoVo. The test can be described thus: Antiproliferative activity against human LoVo cells after 72 hrs by MTT assay. Format: functional, cell-based. The essentials:
as §1

For orientation: IC50 means the midpoint of a concentration-inhibition curve. The low end stands for greater potency, the high end for weaker potency. For the compound `COc1cc(-c2nc(N(C)C)sc2-c2ccc3ccccc3c2)cc(OC)c1OC`, the IC50 with HT-29 was 729 nM; in the test on Jurkat, 836 nM; in the test with MCF7, 2380 nM; with A549 [1], 2900 nM; in the test with HeLa, 1400 nM; in the test on HL-60, 2570 nM. Besides, the IC50 in test [2] is over 20000 nM.
The term inhibition denotes how much of the control response was suppressed. Low values mean little suppression, high ones strong suppression. On to `CNc1nc(-c2cc(OC)c(OC)c(OC)c2)c(-c2ccc(C)cc2)s1`, for which the IC50 in the test on HT-29 stood at 423 nM; in the test with Jurkat, 19 nM; with MCF7 it was 10.1 nM; in the test with A549 [1], 125 nM; in the test on HeLa it was 69.1 nM; in the test with HL-60, 18.1 nM. The same compound came in with an IC50 in test [2] of 1200 nM. In the test filed under Bos taurus, this compound gave an inhibition of 68%.
Consider `COc1ccc(-c2sc(C)nc2-c2cc(OC)c(OC)c(OC)c2)cc1`, for which the IC50 stood at 1420 nM in the test with HT-29; 1760 nM with Jurkat; 606 nM with MCF7; 2560 nM in the test with A549 [1]; 500 nM in the test with HeLa; 3430 nM in the test on HL-60.
On to `COc1cccc2c1C(=O)c1c(O)c3c(c(O)c1C2=O)C[C@@](O)(C(=O)CO)C[C@@H]3O[C@H]1C[C@H](N)[C@H](O)[C@H](C)O1` [DOXORUBICIN], for which it took 13200 nM to reach half-maximal inhibition in [3] (IC50).
For the compound `CCOc1ccc(-c2sc(C)nc2-c2cc(OC)c(OC)c(OC)c2)cc1`, the IC50 in the test on HT-29 came out at 487 nM; with Jurkat, 1740 nM; with MCF7, 42.3 nM; with A549 [1] it was 3320 nM; in the test with HeLa, 1870 nM; in the test on HL-60, 253 nM. In test [2], this compound had an IC50 of 1200 nM. Further, in the test filed under Bos taurus, the inhibition is 51%.
For the compound `CNc1nc(-c2cc(OC)c(OC)c(OC)c2)c(-c2ccc(C(F)(F)F)cc2)s1`, the IC50 with HT-29 worked out at 1240 nM; in the test on Jurkat, 3010 nM; with MCF7, 7280 nM; with A549 [1], 4560 nM; with HeLa, 3400 nM; in the test with HL-60 it was 3170 nM.
For the compound `CCOc1ccc(-c2sc(N(C)C)nc2-c2cc(OC)c(OC)c(OC)c2)cc1`, the IC50 was 6030 nM with HT-29; 4150 nM in the test on Jurkat; over 10000 nM with MCF7; over 10000 nM with A549 [1]; 3260 nM with HeLa; 303 nM with HL-60. In addition, the IC50 in [2] was over 20000 nM.
Consider `COc1cc(-c2nc(C)sc2-c2ccc(C(F)(F)F)cc2)cc(OC)c1OC`, for which the IC50 was 396 nM with HT-29; 7110 nM in the test on Jurkat; over 10000 nM in the test on MCF7; 4290 nM in the test with A549 [1]; 3830 nM with HeLa; over 10000 nM in the test on HL-60.
`CC[C@]1(O)C[C@@H]2CN(CCc3c([nH]c4ccccc34)[C@@](C(=O)OC)(c3cc4c(cc3OC)N(C)[C@H]3[C@@](O)(C(=O)OC)[C@H](OC(C)=O)[C@]5(CC)C=CCN6CC[C@]43[C@@H]65)C2)C1` [VINBLASTINE]: the “Ratio IC50” value with CCRF-CEM [4] worked out at 256.2.
Consider `CNc1nc(-c2cc(OC)c(OC)c(OC)c2)c(-c2ccc3ccccc3c2)s1`, for which the IC50 in the test with HT-29 came out at 38.2 nM; in the test on Jurkat, 51.1 nM; in the test on MCF7, 21.1 nM; in the test with A549 [1] it was 151 nM; in the test with HeLa, 128 nM; with HL-60 it was 143 nM. For the same compound, in [2], the midpoint of inhibition, the IC50, lay at 960 nM. Moreover, in the test filed under Bos taurus, the inhibition was found to be 78%.
Regarding `CNc1nc(-c2cc(OC)c(OC)c(OC)c2)c(-c2ccc(OC)cc2)s1`, the IC50 is 6.3 nM in the test with HT-29; 34.3 nM in the test with Jurkat; 152 nM in test [3]; 125 nM in test [6]; 37.6 nM in the test with MCF7; 138 nM in the test on A549 [1]. The IC50 in the test with HeLa was 70.1 nM; in the test on HL-60 it was 27.3 nM; in test [2] it was 1300 nM; in [8], 15 nM; in the test with CCRF-CEM [9] it was 10 nM; in the test on LoVo [10], 190 nM. Moreover, the results for the “Ratio IC50” value with CCRF-CEM [4], with A549 [5] and with LoVo [7] were 1.5, 0.9 and 0.8, respectively. Also, the inhibition in the test listed under Bos taurus was 61%.
With `COc1cc(-c2nc(C)sc2-c2ccc(C)cc2)cc(OC)c1OC`, the IC50 in the test with HT-29 came out at 722 nM; with Jurkat it was 517 nM; with MCF7 it was 1740 nM; in the test on A549 [1], 1950 nM; with HeLa, 1100 nM; in the test with HL-60 it was 1510 nM.
`COc1cc(-c2nc(N(C)C)sc2-c2ccc(C)cc2)cc(OC)c1OC`: the IC50 is 3920 nM in the test on HT-29; 6660 nM with Jurkat; over 10000 nM in the test with MCF7; 3960 nM in the test on A549 [1]; 4140 nM with HeLa; 3480 nM in the test with HL-60. The compound also registered an IC50 in [2] of over 20000 nM.
On to `COc1ccc(-c2sc(N(C)C)nc2-c2cc(OC)c(OC)c(OC)c2)cc1`, for which the IC50 was 497 nM with HT-29; 7600 nM in the test on Jurkat; 8360 nM in the test with MCF7; over 10000 nM in the test with A549 [1]; 3370 nM in the test with HeLa; 1890 nM in the test with HL-60. This compound gave an IC50 in test [2] of over 20000 nM.
Consider `COc1cc(-c2nc(N(C)C)sc2-c2ccc(C(F)(F)F)cc2)cc(OC)c1OC`, for which the IC50 in the test on HT-29, in the test with Jurkat, in the test with MCF7, with A549 [1], with HeLa and in the test on HL-60 was over 10000 nM throughout. Besides, the 50% inhibitory concentration (IC50) in test [2] was over 20000 nM.

These data come from ChEMBL document CHEMBL2202972, “Synthesis and biological evaluation of 2-substituted-4-(3',4',5'-trimethoxyphenyl)-5-aryl thiazoles as anticancer agents” (Bioorg Med Chem, 2012).
